Columns and labels:
Homo sapiens [1] = species: Homo sapiens; assay: Inhibition of mRNA splicing of SMN2 exon 7 in GM03813 fibroblasts derived from SMA patient assessed as maximum fold increase of SMN protein level by 1.5 times after 24 hrs by HTRF assay relative to control
Homo sapiens [2] = species: Homo sapiens; assay: Inhibition of mRNA splicing of human SMN2 exon 7 transfected in HEK293H cells assessed as compound concentration required to increase full-length SMN2 mRNA level by 1.5 times after 24 hrs by RT-qPCR analysis relative to GAPDH; type: cell-based
Method in brief: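 HEK293H cells stably carrying the SMN2 minigene (exon 6 to 5' exon 8 fused to firefly luciferase) were plated and held for 6 h, then treated 24 h in duplicate at varying concentrations (0.5% DMSO). Full-length minigene mRNA and GAPDH were quantified by TaqMan RT-qPCR using actual PCR efficiencies. Results were normalized to GAPDH and DMSO and expressed as fold change versus DMSO.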

Homo sapiens [3] = species: Homo sapiens; assay: Inhibition of mRNA splicing of SMN2 exon 7 in GM03813 fibroblasts derived from SMA patient assessed as compound concentration required to increase SMN protein level by 1.5 times after 24 hrs by HTRF assay
[4] = AUC (0 to 6 hrs) in Sprague-Dawley rat at 10 mg/kg, po; type: ADME, organism-based; parameters: dose 10 mg/kg, time < 6 hr, route oral; conditions: in vivo
Method in brief: (§1)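 Male Sprague-Dawley rats got a single oral 10 mg/kg dose as a suspension in 0.5% hydroxypropyl methylcellulose with 0.1% Tween-80. Plasma was sampled at several time points up to 6 h post dose to give AUC0-6h. Total brain concentration was taken at 6 h to give the brain/plasma ratio.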

[5] = Efflux ratio of apparent permeability from basolateral to apical over apical to basolateral side in human Caco2 cells; type: ADME, cell-based; conditions: Caco-2
Method in brief: (§2)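 Bidirectional permeability was measured across a Caco-2 cell monolayer. Papp was reported, and efflux was expressed as the B-A/A-B ratio.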

[6] = Apparent permeability in human Caco2 cells; type: ADME, cell-based; conditions: Caco-2; method in brief: as §2
[7] = Protein binding in human plasma; type: ADME, cell-free; conditions: read-out: PPB (converted)
[8] = Ratio of drug level in brain to plasma of Sprague-Dawley rat at 10 mg/kg, po measured at 6 hrs; type: ADME, organism-based; conditions: brain and plasma, read-out: BPR; method in brief: as §1

Compound | fold change (FC) (Homo sapiens [1]) | EC1.5 (Homo sapiens [2]) [nM] | EC1.5 (Homo sapiens [3]) [nM] | other results
COc1ccc(-c2cnc3cc(N4CCNCC4)ccn3c2=O)cc1OC | 1 | 3200 | > 10000 | –
COc1ccc(-c2cc3ccc(N4CCNCC4)cc3c(=O)o2)cc1OC | 1.6 | 80 | 290 | –
Cc1ccc2nc(-c3cc4ccc(N5CCNCC5)cc4oc3=O)cn2c1 | – | 140 | 160 | –
O=c1oc2cc(N3CCNCC3)ccc2cc1-c1cn2ccsc2n1 | 1.5 | 110 | 360 | –
Cc1cn2cc(-c3cc4ccc(N5CCN(CCCF)[C@@H](C)C5)cc4oc3=O)nc2c(C)n1 | – | 19 | 60 | –
Cc1cn2cc(-c3cc4ccc(N5CCN(C)CC5)cc4oc3=O)nc2cn1 | – | – | 69 | AUC(0-t) at 6 h [4]: < 10 ng·h/mL; efflux ratio [5]: 0.74; Papp [6]: 2.7 ×10⁻⁶ cm/s; fraction unbound [7]: 0.03
COc1ccc(-c2cc3ccc(N4CCNCC4)cc3oc2=O)cc1OC | 1.3 | 620 | > 10000 | –
Cc1cn2nc(-c3cc(=O)n4cc(N5CCN[C@@H](C)C5)ccc4n3)cc2c(C)n1 | – | 19 | 160 | –
Cc1cn2cc(-c3cc(=O)n4cc(N5CCNCC5)ccc4n3)cc(C)c2n1 | – | 48 | 60 | –
Cc1cn2nc(-c3cc(=O)n4cc(N5CCN(C)CC5)ccc4n3)cc2cn1 | – | – | 300 | AUC(0-t) at 6 h [4]: < 10 ng·h/mL
Cc1cn2nc(-c3cc(=O)n4cc(N5CCN[C@H](C)C5)ccc4n3)cc2c(C)n1 | – | 11 | 71 | –
Cc1cn2cc(-c3cc4ccc(CCCN(C)C)cc4oc3=O)nc2c(C)n1 | – | 58 | 220 | –
Cc1cn2cc(-c3cc4ccc(N5CCNCC5)cc4oc3=O)ccc2n1 | – | 5 | 66 | –
O=c1oc2cc(N3CCNCC3)ccc2cc1-c1nc2ccccc2s1 | 1 | 1000 | > 10000 | –
Cc1cn2cc(-c3cc4ccc(N5CCN(C)[C@@H](C)C5)cc4oc3=O)nc2c(C)n1 | – | – | 63 | AUC(0-t) at 6 h [4]: 260 ng·h/mL; Kp at 6 h [8]: 19
Cc1cn2cc(-c3cc4ccc(N5CCC(N(C)C)CC5)cc4oc3=O)nc2c(C)n1 | – | 11 | 61 | –
Cc1cn2cc(-c3cc4ccc(N5CCN[C@@H](C(C)C)C5)cc4oc3=O)nc2c(C)n1 | – | 23 | 76 | –
O=c1oc2cc(N3CCNCC3)ccc2cc1-c1cn2ccccc2n1 | 1.3 | 380 | > 10000 | –
Cc1cn2nc(-c3cc4ccc(C5CCN(C)CC5)cc4oc3=O)cc2c(C)n1 | – | > 10000 | > 10000 | –
Cc1cn2nc(-c3cc(=O)n4cc(N5CCN(C6CC6)CC5)ccc4n3)cc2c(C)n1 | – | 380 | 690 | –
COc1ccc(-c2cc3ccc(N4CCNCC4)nc3oc2=O)cc1OC | 1 | 8800 | > 10000 | –
Cc1cn2cc(-c3cc4ccc(N5CCNCC5)cc4c(=O)o3)nc2c(C)n1 | – | 8 | 39 | AUC(0-t) at 6 h [4]: 280 ng·h/mL; Kp at 6 h [8]: 0.6; efflux ratio [5]: 2.6; Papp [6]: 4.4 ×10⁻⁶ cm/s; fraction unbound [7]: 0.1
CCc1nc(C)cn2cc(-c3cc4ccc(N5CCNCC5)cc4oc3=O)nc12 | – | 10 | 210 | –
O=c1oc2cc(N3CCNCC3)ccc2cc1-c1ccccc1 | 1 | > 32000 | > 10000 | –
Cc1cn2cc(-c3cc4ccc(C5CCN(C)CC5)cc4oc3=O)nc2c(C)n1 | – | 11 | 50 | –
COc1ccc(-c2cc3ccc(N4CCNCC4)cc3c(=O)[nH]2)cc1OC | 1.2 | 1400 | > 10000 | –
O=c1oc2cc(N3CCNCC3)ccc2cc1-c1nc2ccccc2[nH]1 | 1.2 | 430 | > 10000 | –

Compound | fold change (FC) (Homo sapiens [1]) | EC1.5 (Homo sapiens [2]) [nM] | EC1.5 (Homo sapiens [3]) [nM] | other results
O=c1oc2cc(N3CCNCC3)ccc2cc1-c1cn2ccncc2n1 | – | 70 | 120 | –
CCc1ccc2nc(-c3cc4ccc(N5CCNCC5)cc4oc3=O)cn2c1 | – | 2700 | > 10000 | –
Cc1cn2cc(-c3cc4ccc(N5CCNCC5)cc4oc3=O)nc2c(C)n1 | – | 2 | 15 | AUC(0-t) at 6 h [4]: 340 ng·h/mL; Kp at 6 h [8]: 6.5
Cc1cn2nc(-c3cc(=O)n4cc(C5CCN(C)CC5)ccc4n3)cc2c(C)n1 | – | 53 | 210 | –
CCN1CCN(c2ccc3cc(-c4cn5cc(C)nc(C)c5n4)c(=O)oc3c2)CC1 | – | 10 | 62 | –
COc1ccc(-c2cc(=O)n3cc(N4CCNCC4)ccc3c2)cc1OC | 1.6 | 920 | 2500 | –
Cc1cn2cc(-c3cc4ccc(N5C[C@H]6CNC[C@H]6C5)cc4oc3=O)nc2c(C)n1 | – | 1 | 13 | –
Cc1cn2cc(-c3cc4ccc(N5CCN(CCF)[C@@H](C)C5)cc4oc3=O)nc2c(C)n1 | – | 37 | 450 | –
Cc1cn2cc(-c3cc4ccc(N5CCN6CCC[C@H]6C5)cc4oc3=O)nc2c(C)n1 | – | 21 | 66 | –
Cc1cn2cc(-c3cc4ccc(N5CCNCC5)cc4oc3=O)nc2cn1 | – | 2 | 5 | –
Cc1cn2cc(-c3cc4ccc(N5CCNCC5)cc4oc3=O)cc2c(C)n1 | – | 4 | 29 | –
COc1ccc(-c2cc3ccc(N4CCNCC4)cc3oc2=O)cc1 | 1.1 | 2000 | > 10000 | –
Cc1cn2cc(-c3cc4ccc(N5CCN(C)CC5)cc4c(=O)o3)nc2cn1 | – | – | 120 | AUC(0-t) at 6 h [4]: < 10 ng·h/mL
Cc1cn2cc(-c3cc4ccc(N5CC[C@H]6CNC[C@H]65)cc4oc3=O)nc2c(C)n1 | – | 28 | 640 | –
Cc1cc2cc(-c3cc4ccc(N5CCNCC5)cc4oc3=O)oc2c(C)n1 | – | 4 | 16 | –
Cc1cn2cc(-c3cc4ccc(N5CCN[C@H](C)C5)cc4oc3=O)nc2c(C)n1 | – | 3 | 13 | –
Cc1cn2nc(-c3cc(=O)n4cc(N5CCC(N(C)C)CC5)ccc4n3)cc2c(C)n1 | – | 20 | 130 | –
COc1ccc(-c2cn3ccc(N4CCNCC4)cc3nc2=O)cc1OC | 1 | > 10000 | > 10000 | –
Cc1cn2cc(-c3cc4ccc(N5CCN[C@@H](C)C5)cc4oc3=O)nc2c(C)n1 | – | 1 | 5 | –
Cc1cn2nc(-c3cc(=O)n4cc(N5CCN6CCC[C@H]6C5)ccc4n3)cc2c(C)n1 | – | 120 | 150 | –
COc1ccc(-c2cc3ccc(N4CCNCC4)cn3c(=O)n2)cc1OC | 1 | > 10000 | > 10000 | –
COc1ccc(-c2cc(=O)n3cc(N4CCNCC4)ccc3n2)cc1OC | 1.6 | 120 | 830 | –
COc1ccc(-c2nc3ccc(N4CCNCC4)cc3[nH]c2=O)cc1OC | 1.1 | 2200 | > 10000 | –
Cc1cn2cc(-c3cc4ccc(N5CCN(C(C)(C)C)CC5)cc4oc3=O)nc2c(C)n1 | – | 59 | > 10000 | –
Cc1cn2cc(-c3cc(=O)n4cc(N5CCNCC5)ccc4n3)nc2c(C)n1 | – | 180 | 430 | –
Cc1cc2oc(-c3cc4ccc(N5CCNCC5)cc4oc3=O)cc2c(C)n1 | – | 1500 | > 10000 | –

Source: ChEMBL document CHEMBL4477216, “Discovery and Optimization of Small Molecule Splicing Modifiers of Survival Motor Neuron 2 as a Treatment for Spinal Muscular Atrophy” (J Med Chem, 2016)
